Measurements published in ChEMBL document CHEMBL2424622, “Development of amino-pyrimidine inhibitors of c-Jun N-terminal kinase (JNK): kinase profiling guided optimization of a 1,2,3-benzotriazole lead” (Bioorg Med Chem Lett, 2013).

Columns and labels:
[1] = biological target: Tyrosine-protein kinase HCK (Homo sapiens) (UniProt P08631); assay: Competitive binding affinity to HCK (unknown origin) at 10 uM in presence of ATP relative to control
Summary of the method: (§1)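 In vitro ATP-site competition binding assay, part of profiling against a diverse panel of 128 kinases. Each compound was tested at a single concentration of 10 µM. Kinome selectivity was summarized as S15 selectivity scores.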

[2] = biological target: T1, Serine/threonine-protein kinase Nek9 (Homo sapiens) (UniProt Q8TD19); assay: Competitive binding affinity to NEK9 (unknown origin) at 10 uM in presence of ATP relative to control
T1 sequence (whole entry): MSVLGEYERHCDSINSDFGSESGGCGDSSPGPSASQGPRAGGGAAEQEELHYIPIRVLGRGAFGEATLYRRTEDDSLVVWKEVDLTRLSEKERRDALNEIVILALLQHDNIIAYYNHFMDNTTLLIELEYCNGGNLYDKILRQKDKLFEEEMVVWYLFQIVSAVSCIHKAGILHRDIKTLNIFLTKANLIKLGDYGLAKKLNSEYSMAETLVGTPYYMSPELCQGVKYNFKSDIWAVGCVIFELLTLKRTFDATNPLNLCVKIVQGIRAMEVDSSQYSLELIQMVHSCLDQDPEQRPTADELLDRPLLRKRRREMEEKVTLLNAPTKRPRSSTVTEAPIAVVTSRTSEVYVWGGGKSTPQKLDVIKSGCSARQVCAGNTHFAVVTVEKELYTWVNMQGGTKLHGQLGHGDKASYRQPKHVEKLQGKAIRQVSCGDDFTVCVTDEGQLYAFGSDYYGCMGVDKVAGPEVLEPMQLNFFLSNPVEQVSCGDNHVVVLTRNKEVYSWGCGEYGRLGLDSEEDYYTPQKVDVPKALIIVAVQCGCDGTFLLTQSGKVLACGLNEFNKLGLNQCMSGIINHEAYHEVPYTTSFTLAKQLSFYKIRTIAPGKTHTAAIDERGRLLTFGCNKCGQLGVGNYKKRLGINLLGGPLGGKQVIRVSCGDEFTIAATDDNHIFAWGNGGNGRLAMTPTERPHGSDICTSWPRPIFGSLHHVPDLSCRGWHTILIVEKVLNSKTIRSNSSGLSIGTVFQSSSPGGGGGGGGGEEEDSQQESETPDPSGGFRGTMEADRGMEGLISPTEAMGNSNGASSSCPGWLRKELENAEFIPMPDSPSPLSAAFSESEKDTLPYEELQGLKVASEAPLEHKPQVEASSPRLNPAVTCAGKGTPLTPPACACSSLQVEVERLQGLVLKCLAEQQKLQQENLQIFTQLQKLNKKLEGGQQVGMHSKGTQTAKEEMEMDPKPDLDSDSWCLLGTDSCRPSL
Summary of the method: (§2)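 In vitro ATP-site competition binding assay across a diverse panel of 128 kinases, with compound tested at a single concentration. Kinase selectivity scores (S15) were calculated from the panel profiles.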

[3] = biological target: cAMP-dependent protein kinase catalytic subunit alpha (Homo sapiens) (UniProt P17612); assay: Competitive binding affinity to PKAC-alpha (unknown origin) at 10 uM in presence of ATP relative to control; summary of the method: as §2
[4] = biological target: Cyclin-dependent kinase 5 (Homo sapiens) (UniProt Q00535); assay: Competitive binding affinity to CDK5 (unknown origin) at 10 uM in presence of ATP relative to control
[5] = biological target: Tyrosine-protein kinase Fgr (Homo sapiens) (UniProt P09769); assay: Competitive binding affinity to FGR (unknown origin) at 10 uM in presence of ATP relative to control; summary of the method: as §1
[6] = biological target: T2, Mitogen-activated protein kinase 12 (Homo sapiens) (UniProt P53778); assay: Competitive binding affinity to p38-gamma (unknown origin) at 10 uM in presence of ATP relative to control; summary of the method: as §2
T2 sequence (whole entry): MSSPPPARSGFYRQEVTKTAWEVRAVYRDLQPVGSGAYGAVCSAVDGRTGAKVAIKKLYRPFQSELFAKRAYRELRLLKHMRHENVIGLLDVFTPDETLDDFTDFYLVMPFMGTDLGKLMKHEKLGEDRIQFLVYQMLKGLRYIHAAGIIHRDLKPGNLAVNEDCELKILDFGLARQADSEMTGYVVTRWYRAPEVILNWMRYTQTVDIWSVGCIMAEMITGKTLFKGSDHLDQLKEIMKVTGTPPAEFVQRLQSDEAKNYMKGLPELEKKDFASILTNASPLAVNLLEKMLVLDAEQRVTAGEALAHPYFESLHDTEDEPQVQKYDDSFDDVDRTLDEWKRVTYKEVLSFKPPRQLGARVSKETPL

[7] = biological target: T3, Ephrin type-A receptor 6 (Homo sapiens) (UniProt Q9UF33); assay: Competitive binding affinity to EPHA6 (unknown origin) at 10 uM in presence of ATP relative to control; summary of the method: as §1
T3 sequence (whole entry): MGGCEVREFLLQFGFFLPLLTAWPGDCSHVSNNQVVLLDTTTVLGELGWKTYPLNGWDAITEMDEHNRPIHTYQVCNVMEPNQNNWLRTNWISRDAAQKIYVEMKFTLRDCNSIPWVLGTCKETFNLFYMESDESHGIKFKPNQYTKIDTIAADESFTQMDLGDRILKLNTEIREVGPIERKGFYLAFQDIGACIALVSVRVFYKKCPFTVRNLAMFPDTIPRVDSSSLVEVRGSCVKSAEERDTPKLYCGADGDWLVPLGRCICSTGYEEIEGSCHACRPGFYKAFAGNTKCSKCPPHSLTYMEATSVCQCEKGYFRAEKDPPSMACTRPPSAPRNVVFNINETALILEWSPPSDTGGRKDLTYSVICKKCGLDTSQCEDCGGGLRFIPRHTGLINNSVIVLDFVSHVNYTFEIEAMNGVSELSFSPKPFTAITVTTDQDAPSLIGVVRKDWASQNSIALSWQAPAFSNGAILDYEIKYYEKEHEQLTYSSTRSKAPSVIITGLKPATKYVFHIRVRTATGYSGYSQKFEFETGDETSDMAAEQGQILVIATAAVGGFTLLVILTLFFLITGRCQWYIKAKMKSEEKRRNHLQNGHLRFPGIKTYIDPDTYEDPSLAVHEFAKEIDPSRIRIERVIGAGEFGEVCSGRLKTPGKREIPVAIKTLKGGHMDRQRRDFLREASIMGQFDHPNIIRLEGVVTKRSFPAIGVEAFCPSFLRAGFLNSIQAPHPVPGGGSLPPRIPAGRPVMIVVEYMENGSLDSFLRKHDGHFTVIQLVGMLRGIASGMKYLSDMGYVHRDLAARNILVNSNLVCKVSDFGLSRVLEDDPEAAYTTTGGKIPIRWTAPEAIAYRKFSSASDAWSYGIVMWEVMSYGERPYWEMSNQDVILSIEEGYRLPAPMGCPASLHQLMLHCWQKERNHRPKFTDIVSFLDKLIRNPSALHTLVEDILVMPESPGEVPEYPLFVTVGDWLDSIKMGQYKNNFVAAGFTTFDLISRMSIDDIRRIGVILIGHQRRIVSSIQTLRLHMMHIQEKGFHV

[8] = biological target: Serine/threonine-protein kinase PAK 6 (Homo sapiens) (UniProt Q9NQU5); assay: Competitive binding affinity to PAK6 (unknown origin) at 10 uM in presence of ATP relative to control; summary of the method: as §2
Chain of Serine/threonine-protein kinase PAK 6 (Homo sapiens) (Q9NQU5 whole entry, looked up): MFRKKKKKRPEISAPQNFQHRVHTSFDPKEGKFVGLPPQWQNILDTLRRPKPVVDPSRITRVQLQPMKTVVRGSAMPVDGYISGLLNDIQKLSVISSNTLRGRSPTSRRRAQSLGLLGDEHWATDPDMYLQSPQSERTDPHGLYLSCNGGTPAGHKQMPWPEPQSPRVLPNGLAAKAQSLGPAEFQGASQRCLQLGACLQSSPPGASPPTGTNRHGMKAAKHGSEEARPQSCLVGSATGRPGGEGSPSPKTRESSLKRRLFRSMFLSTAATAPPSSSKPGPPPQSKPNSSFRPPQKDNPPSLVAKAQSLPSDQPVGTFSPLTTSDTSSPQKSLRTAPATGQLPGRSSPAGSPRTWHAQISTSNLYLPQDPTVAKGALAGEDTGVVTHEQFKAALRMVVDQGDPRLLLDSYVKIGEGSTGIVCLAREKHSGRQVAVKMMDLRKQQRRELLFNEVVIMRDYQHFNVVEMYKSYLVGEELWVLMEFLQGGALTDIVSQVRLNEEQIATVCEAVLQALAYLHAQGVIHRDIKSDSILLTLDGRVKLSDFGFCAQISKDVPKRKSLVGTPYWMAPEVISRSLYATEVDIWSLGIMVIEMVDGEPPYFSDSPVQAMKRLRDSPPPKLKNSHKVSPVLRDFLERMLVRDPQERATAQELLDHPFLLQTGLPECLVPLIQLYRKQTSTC

Chain of Tyrosine-protein kinase Fgr (Homo sapiens) (P09769 2-529 limits assumed): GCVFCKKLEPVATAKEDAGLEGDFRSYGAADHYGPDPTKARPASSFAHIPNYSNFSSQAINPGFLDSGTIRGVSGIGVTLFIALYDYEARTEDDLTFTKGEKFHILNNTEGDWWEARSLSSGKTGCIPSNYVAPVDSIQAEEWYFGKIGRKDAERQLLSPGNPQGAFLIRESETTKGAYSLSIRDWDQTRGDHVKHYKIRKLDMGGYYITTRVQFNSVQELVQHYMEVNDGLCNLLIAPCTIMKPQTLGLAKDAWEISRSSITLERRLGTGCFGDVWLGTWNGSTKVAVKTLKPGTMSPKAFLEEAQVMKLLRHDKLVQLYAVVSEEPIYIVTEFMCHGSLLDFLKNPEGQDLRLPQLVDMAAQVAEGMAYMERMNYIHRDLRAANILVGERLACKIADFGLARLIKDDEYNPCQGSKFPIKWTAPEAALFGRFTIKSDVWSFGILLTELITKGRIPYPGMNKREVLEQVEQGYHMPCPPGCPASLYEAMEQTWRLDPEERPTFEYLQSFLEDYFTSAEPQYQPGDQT
Chain of Tyrosine-protein kinase HCK (Homo sapiens) (P08631 2-526 limits assumed): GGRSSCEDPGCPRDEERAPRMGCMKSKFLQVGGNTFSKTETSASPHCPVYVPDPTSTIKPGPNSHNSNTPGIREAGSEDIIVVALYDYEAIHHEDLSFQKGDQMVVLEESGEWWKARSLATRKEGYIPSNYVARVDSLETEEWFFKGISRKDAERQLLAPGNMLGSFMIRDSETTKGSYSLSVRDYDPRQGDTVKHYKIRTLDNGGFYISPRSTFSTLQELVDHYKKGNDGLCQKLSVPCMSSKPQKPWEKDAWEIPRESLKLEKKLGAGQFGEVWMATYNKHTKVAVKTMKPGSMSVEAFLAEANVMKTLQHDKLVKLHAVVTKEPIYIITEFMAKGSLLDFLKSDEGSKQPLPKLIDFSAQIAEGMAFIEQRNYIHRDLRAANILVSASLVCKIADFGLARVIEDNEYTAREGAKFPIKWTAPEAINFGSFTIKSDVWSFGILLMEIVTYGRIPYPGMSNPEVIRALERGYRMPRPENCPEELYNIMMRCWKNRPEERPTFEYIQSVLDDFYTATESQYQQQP
Chain of Cyclin-dependent kinase 5 (Homo sapiens) (Q00535 whole entry, looked up): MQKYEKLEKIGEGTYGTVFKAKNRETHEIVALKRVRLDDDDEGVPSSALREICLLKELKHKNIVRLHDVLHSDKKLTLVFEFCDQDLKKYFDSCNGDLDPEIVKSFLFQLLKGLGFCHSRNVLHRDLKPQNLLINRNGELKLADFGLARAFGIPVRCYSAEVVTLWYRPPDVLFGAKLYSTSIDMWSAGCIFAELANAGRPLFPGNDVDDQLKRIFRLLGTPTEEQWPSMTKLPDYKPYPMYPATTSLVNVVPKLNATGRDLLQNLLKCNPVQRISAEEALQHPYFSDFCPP

Structure (SMILES)	inhibition [1] [%]	inhibition [2] [%]	inhibition [3] [%]	inhibition [4] [%]	inhibition [5] [%]	inhibition [6] [%]	inhibition [7] [%]	inhibition [8] [%]
O[C@H]1CC[C@H](Nc2nccc(-n3nnc4ccccc43)n2)CC1	< 50	81	< 50	74	75	96	< 50	< 50
O[C@H]1CC[C@H](Nc2nccc(-n3ncc4ccccc43)n2)CC1	< 50	< 50	< 50	< 50	< 50	< 50	< 50	< 50
O[C@H]1CC[C@H](Nc2nccc(-c3n[nH]c4ccccc34)n2)CC1	66	< 50	< 50	95	80	< 50	< 50	86
O[C@H]1CC[C@H](Nc2nccc(-n3ccc4ccccc43)n2)CC1	< 50	< 50	< 50	< 50	< 50	< 50	< 50	< 50
O=C([C@H]1CC[C@H](Nc2nccc(-n3nnc4ccccc43)n2)CC1)N1CCOCC1	< 50	< 50	< 50	< 50	82	< 50	< 50	< 50
N[C@H]1CC[C@H](Nc2nccc(-n3nnc4ccccc43)n2)CC1	78	< 50	< 50	90	80	< 50	< 50	< 50
